Measured values taken from ChEMBL document CHEMBL1152796, “Azole antimicrobial pharmacophore-based tetrazoles: synthesis and biological evaluation as potential antimicrobial and anticonvulsant agents” (Bioorg Med Chem, 2009).
Converted amounts (≈) assume the structure as drawn. The source made the active and inactive calls. No cut-off for these calls is given here.

What was measured:
Bacillus subtilis [1] = assay: Antibacterial activity against Bacillus subtilis NRRL B-14819 after 24 to 48 hrs by twofold serial dilution method; format: functional
In short: (§1)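 Broth microdilution in Müller–Hinton broth. DMSO stocks at 800 were diluted twofold from 400 down to 6.25. Wells received 10^6 CFU/mL bacterial suspension and were incubated at 36 °C for 24–48 h, with controls. MIC was read per well. Duplicate assays; run only for compounds giving inhibition zones ≥14 mm.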

Staphylococcus aureus [2] = assay: Antibacterial activity against Staphylococcus aureus ATCC 6538 after 24 to 48 hrs by twofold serial dilution method; format: functional; in short: as §1
Micrococcus luteus [3] = assay: Antibacterial activity against Micrococcus luteus ATCC 21881 after 24 to 48 hrs by twofold serial dilution method; format: functional; in short: as §1
Aspergillus niger = assay: Antifungal activity against Aspergillus niger isolate after 72 hrs by twofold serial dilution method; format: functional, organism-based
Pseudomonas aeruginosa [4] = assay: Antibacterial activity against Pseudomonas aeruginosa ATCC 27853 after 24 to 48 hrs by twofold serial dilution method; format: functional; in short: as §1
Pichia kudriavzevii = assay: Antifungal activity against Candida krusei isolate after 72 hrs by twofold serial dilution method; format: functional, organism-based
Klebsiella pneumoniae [5] = assay: Antibacterial activity against Klebsiella pneumoniae isolate after 24 to 48 hrs by twofold serial dilution method; format: functional; in short: as §1
Candida tropicalis = assay: Antifungal activity against Candida tropicalis isolate after 72 hrs by twofold serial dilution method; format: functional, organism-based
Escherichia coli [6] = assay: Antibacterial activity against Escherichia coli ATCC 25922 after 24 to 48 hrs by twofold serial dilution method; format: functional; in short: as §1
Trichophyton rubrum = assay: Antifungal activity against Trichophyton rubrum isolate after 72 hrs by twofold serial dilution method; format: functional, organism-based
Staphylococcus aureus [7] = assay: Antibacterial activity against Staphylococcus aureus ATCC 6538 at 1 mg/mL after 24 hrs by agar diffusion method; format: functional; conditions: ATCC 6538, 24 h, read-out: Diameter of inhibition zone
In short: (§2)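 Agar disc diffusion: 5 mm sterile paper discs soaked in 1 mg/mL test solution in DMSO were placed on agar seeded with the organism, in triplicate, with a DMSO-only control. Bacterial plates were incubated at 37 °C for 24 h and fungal plates for 7 days. Read-out was the average inhibition-zone diameter in mm. Fungi were clinical isolates.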

Bacillus subtilis [8] = assay: Antibacterial activity against Bacillus subtilis NRRL B-14819 at 1 mg/mL after 24 hrs by agar diffusion method; format: functional; conditions: read-out: Diameter of inhibition zone; in short: as §2
Klebsiella pneumoniae [9] = assay: Antibacterial activity against Klebsiella pneumoniae isolate at 1 mg/mL after 24 hrs by agar diffusion method; format: functional; conditions: read-out: Diameter of inhibition zone; in short: as §2
Aspergillus fumigatus = assay: Antifungal activity against Aspergillus fumigatus isolate at 1 mg/mL after 7 days by agar diffusion method; format: functional; conditions: 168 h, read-out: Diameter of inhibition zone; in short: as §2
Candida albicans = assay: Antifungal activity against Candida albicans isolate at 1 mg/mL after 7 days by twofold serial dilution method; format: functional; conditions: 168 h, read-out: Diameter of inhibition zone
Escherichia coli [10] = assay: Antibacterial activity against Escherichia coli ATCC 25922 at 1 mg/mL after 24 hrs by agar diffusion method; format: functional; conditions: ATCC 25922, 24 h, read-out: Diameter of inhibition zone; in short: as §2
Micrococcus luteus [11] = assay: Antibacterial activity against Micrococcus luteus ATCC 21881 at 1 mg/mL after 24 hrs by agar diffusion method; format: functional; conditions: ATCC 21881, 24 h, read-out: Diameter of inhibition zone; in short: as §2
Pseudomonas aeruginosa [12] = assay: Antibacterial activity against Pseudomonas aeruginosa ATCC 27853 at 1 mg/mL after 24 hrs by agar diffusion method; format: functional; conditions: ATCC 27853, 24 h, read-out: Diameter of inhibition zone; in short: as §2

SMILES	MIC (Bacillus subtilis [1]) [µg/mL]	MIC (Staphylococcus aureus [2]) [µg/mL]	MIC (Micrococcus luteus [3]) [µg/mL]	Activity (Aspergillus niger)	MIC (Pseudomonas aeruginosa [4]) [µg/mL]	Activity (Pichia kudriavzevii)	MIC (Klebsiella pneumoniae [5]) [µg/mL]	Activity (Candida tropicalis)	MIC (Escherichia coli [6]) [µg/mL]	Activity (Trichophyton rubrum)	zone of inhibition at 1000 µg/mL (Staphylococcus aureus [7]) [mm]	zone of inhibition at 1000 µg/mL (Bacillus subtilis [8]) [mm]	zone of inhibition at 1000 µg/mL (Klebsiella pneumoniae [9]) [mm]	zone of inhibition at 1000 µg/mL (Aspergillus fumigatus) [mm]	zone of inhibition at 1000 µg/mL (Candida albicans) [mm]	zone of inhibition at 1000 µg/mL (Escherichia coli [10]) [mm]	zone of inhibition at 1000 µg/mL (Micrococcus luteus [11]) [mm]	zone of inhibition at 1000 µg/mL (Pseudomonas aeruginosa [12]) [mm]
NNC(=O)COC(Cn1nnc(-c2ccccc2)n1)c1ccc(Cl)cc1 (stereo not given)	≥ 200	100 (≈ 268 µM)	≥ 200	inactive	≥ 200	inactive	≥ 200	inactive	≥ 200	inactive								
CC1(C)S[C@@H]2[C@H](NC(=O)[C@H](N)c3ccccc3)C(=O)N2[C@H]1C(=O)O.O.O.O [AMPICILLIN TRIHYDRATE]	12.5	6.25	12.5		12.5		12.5		6.25									
CCOC(=O)COC(Cn1nnc(-c2ccccc2)n1)c1ccc(Cl)cc1 (stereo not given)	≥ 200	100 (≈ 259 µM)	≥ 200	inactive	≥ 200	inactive	≥ 200	inactive	≥ 200	inactive	≥ 14	≥ 14	≥ 14	≥ 14	≥ 14	≥ 14	≥ 14	≥ 14
O=C(COC(Cn1nnc(-c2ccccc2)n1)c1ccc(Cl)cc1)N/N=C/c1ccc(Cl)cc1 (stereo not given)	50 (≈ 101 µM)	50 (≈ 101 µM)	100 (≈ 202 µM)	inactive	≥ 200	inactive	≥ 200	inactive	100 (≈ 202 µM)	inactive	≥ 14	≥ 14	≥ 14	≥ 14	≥ 14	≥ 14	≥ 14	≥ 14
O=C(COC(Cn1nnnc1Cc1ccccc1)c1ccc(Cl)cc1)NNC(=S)Nc1ccccc1 (stereo not given)	≥ 200	100 (≈ 192 µM)	100 (≈ 192 µM)	inactive	≥ 200	inactive	≥ 200	inactive	100 (≈ 192 µM)	inactive	≥ 14	≥ 14	≥ 14	≥ 14	≥ 14	≥ 14	≥ 14	≥ 14
O=C(O)COC(Cn1nnc(-c2ccccc2)n1)c1ccc(Cl)cc1 (stereo not given)	100 (≈ 279 µM)	100 (≈ 279 µM)	≥ 200	inactive	≥ 200	inactive	≥ 200	inactive	≥ 200	inactive	≥ 14	≥ 14	≥ 14	≥ 14	≥ 14	≥ 14	≥ 14	≥ 14
Clc1ccc(C(Cn2nnc(-c3ccccc3)n2)OCc2nnc(Nc3ccccc3)o2)cc1 (stereo not given)	50 (≈ 106 µM)	12.5 (≈ 26.4 µM)	100 (≈ 211 µM)	inactive	100 (≈ 211 µM)	inactive	100 (≈ 211 µM)	inactive	25 (≈ 52.8 µM)	inactive	≥ 14	≥ 14	≥ 14	≥ 14	≥ 14	≥ 14	≥ 14	≥ 14
O=C(COC(Cn1nnnc1Cc1ccccc1)c1ccc(Cl)cc1)NNC(=S)Nc1ccc(Cl)cc1 (stereo not given)	≥ 200	100 (≈ 180 µM)	≥ 200	inactive	≥ 200	inactive	≥ 200	inactive	≥ 200	inactive	≥ 14	≥ 14	≥ 14	≥ 14	≥ 14	≥ 14	≥ 14	≥ 14
Clc1ccc(/C=C/n2nnc(-c3ccccc3)n2)cc1	≥ 200	100 (≈ 354 µM)	≥ 200	inactive	≥ 200	inactive	≥ 200	inactive	100 (≈ 354 µM)	inactive	≥ 14	≥ 14	≥ 14	≥ 14	≥ 14	≥ 14	≥ 14	≥ 14
Sc1nnc(COC(Cn2nnc(-c3ccccc3)n2)c2ccc(Cl)cc2)n1-c1ccc(Cl)cc1 (stereo not given)	50 (≈ 95.3 µM)	25 (≈ 47.7 µM)	100 (≈ 191 µM)	inactive	≥ 200	inactive	100 (≈ 191 µM)	inactive	100 (≈ 191 µM)	inactive	≥ 14	≥ 14	≥ 14	≥ 14	≥ 14	≥ 14	≥ 14	≥ 14
